Published values pooled from the literature.
Protocols differ between the studies behind these lines.

SMILES	assay	system	conditions	quantity	result
CCOC(=O)c1cc(Cl)cc(NC(=O)c2sc(Cl)cc2S(=O)(=O)N(C)c2ccc(OCC)c(OC)c2)c1	–	male C57BL/6 mouse, brain	intraperitoneal, 10 mg/kg, 1 h	concentration	6.45 ng/g
CN(C)CC#Cc1ccc2[nH]c3c(c2c1)-c1nc(N)ncc1CCC3	–	male CD-1 mouse, plasma	intraperitoneal, 30 mg/kg, 1 h, single dose	concentration	697 ng/mL
COc1cc(N2CCC(N3CCN(C)CC3)CC2)ccc1Nc1ncc(Cl)c(Nc2ccccc2P(C)(C)=O)n1	–	–	–	logP	2.69
O=c1ccc2ccc(O)cc2o1	metabolic stability	dog, liver microsomes	–	scaled CLint	1720 mL/min/kg
CCOC(=O)CN(C(=O)c1ccn2ncc(-c3ccc(C(=O)NC)cc3)c2c1)c1ccc(Cl)cc1	–	female C57BL/6 mouse, plasma	oral, 10 mg/kg, 4 h	concentration	150 nM
O=C1NC(=O)/C(=C/c2ccc3ncnc(N4CCC(F)(F)CC4)c3n2)S1	–	–	–	logP	2.51
CCN1CCN(Cc2ccc(NC(=O)c3ccc(C)c(NC(=O)c4cncc(-c5cccs5)c4)c3)cc2C(F)(F)F)CC1	–	mouse, plasma	intraperitoneal, 20 mg/kg, single dose	half-life	2.52 h
CNC(=O)c1ccc(-c2cnn3ccc(C(=O)N(C[C@H]4CCC(=O)O4)c4ccc(OC(F)(F)F)cc4)cc23)cc1	–	female C57BL/6 mouse, plasma	oral, 10 mg/kg, 1 h	concentration	31.4 nM
Cc1cc2sc(N)nc2c2cccnc12	–	female BALB/c mouse, plasma	intraperitoneal, 30 mg/kg, 24 h, single dose	concentration	32.7 ng/mL
O=C1NC(=O)/C(=C/c2ccc3ncnc(N4CCCCC4)c3n2)S1	–	–	–	logP	2.33
CCOc1ccc2ccc(=O)oc2c1	metabolic stability	male beagle dog, hepatocytes	1 µM	hepatocyte CLint	> 46.2 µL/min/10⁶ cells
CCN1CCN(C(=O)c2ccc(-n3nc(-c4cccnc4)c4c3-c3sc(NC(C)=O)nc3CC4)cc2)CC1	–	–	–	logP	3.16
CN(C(=O)c1ccn2ncc(-c3ccc(C(N)=O)cc3)c2c1)c1ccc(C#N)cn1	–	female C57BL/6 mouse, plasma	oral, 10 mg/kg, 4 h	concentration	519 nM
